One assay deals with T1, Neutrophil elastase (Homo sapiens, UniProt P08246).
T1 sequence (P08246 whole entry): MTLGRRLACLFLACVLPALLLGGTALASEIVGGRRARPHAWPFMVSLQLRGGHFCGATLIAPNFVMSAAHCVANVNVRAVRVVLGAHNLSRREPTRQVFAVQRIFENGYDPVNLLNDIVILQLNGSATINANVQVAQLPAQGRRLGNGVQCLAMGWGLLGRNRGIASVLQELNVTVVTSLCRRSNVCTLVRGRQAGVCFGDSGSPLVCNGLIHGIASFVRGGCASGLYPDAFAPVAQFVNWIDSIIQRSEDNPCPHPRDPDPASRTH
Nature of the assay: In vitro inhibition constant (Ki) against human leukocyte elastase (HLE-catalyzed hydrolysis of MeO-Suc-Ala-Ala-Pro-Ala-pNA).

The subject of assay [1] is Cricetinae gen. sp. Description: Compound at an oral dose of 2.5 mg/Kg was tested in vivo in hamster for the inhibition of elastase-induced lung hemorrhage by acute hemorrhagic assay; Not statistically significant. The format is functional, organism-based. The conditions noted are these: Cricetulus griseus.
The subject of assay [2] is Cricetinae gen. sp. Description: Compound at an intratracheal dose of 100 nM was tested in vivo in hamster for the inhibition of elastase-induced lung hemorrhage by acute hemorrhagic assay. The format is functional, Cricetulus griseus. The procedure, abridged: (§1)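 Hamster acute hemorrhagic assay: test agent given intratracheally at 100 nmol/animal 30 min before intratracheal instillation of 50 μg HLE. Read-out is percent inhibition of elastase-induced lung hemorrhage versus controls. Significance is by Student's t test, P < 0.05; NS means not significant at that dose.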

Assay [3] deals with Cricetinae gen. sp. Description: Compound at an intratracheal dose of […] was tested in vivo in hamster for the inhibition of elastase-induced lung hemorrhage by acute hemorrhagic assay; Not statistically significant. The format is functional, organism-based. The conditions noted are these: Cricetulus griseus. The procedure, abridged: as §1
In assay [4] the test system is Cricetinae gen. sp. Nature of the assay: Compound at an oral dose of 5 mg/Kg was tested in vivo in hamster for the inhibition of elastase-induced lung hemorrhage by acute hemorrhagic assay; Not statistically significant. To be noted: Cricetulus griseus. The format is functional, organism-based.

The source made the active and inactive calls. No cut-off for these calls is given here.

For orientation: Ki means the dissociation constant of the complex between target and ligand, obtained from inhibition or displacement. Read a high Ki as weaker binding. `COc1ccc(S(=O)(=O)N[C@H](C(=O)N2CCC[C@H]2C(=O)NC(C(=O)C(F)(F)F)C(C)C)C(C)C)cc1` (stereo partly specified) registered an inhibition constant Ki at Neutrophil elastase of 8 nM.
One may read the Inhibition as the share of the control response that was lost under treatment. High values mean a response far below the control, low ones a response near the control. In the case of `Cc1ccccc1S(=O)(=O)NC(=O)c1ccc(S(=O)(=O)Nc2ccc(-c3ccccc3)n(CC(=O)NC(C(=O)C(F)(F)F)C(C)C)c2=O)cc1` (stereo unspecified), at Neutrophil elastase, the Ki was found to be 18 nM. For the same molecule, in the assay on Cricetinae gen. sp. [1], the inhibition result is “inactive”. Besides, the Inhibition in the assay with Cricetinae gen. sp. [2] is 97%.
For `CC(C)C(NC(=O)Cn1c(-c2ccccc2)ccc(NC=O)c1=O)C(=O)C(F)(F)F` (stereo unspecified), in the assay on Cricetinae gen. sp. [3], the inhibition result was “inactive”.
Take `CC(C)C(NC(=O)Cn1c(-c2ccccc2)ccc(NS(=O)(=O)c2ccccc2)c1=O)C(=O)C(F)(F)F` (stereo unspecified): the inhibition entry with Cricetinae gen. sp. [3] and with Cricetinae gen. sp. [4] was “inactive” each time.
In the assay on Cricetinae gen. sp. [2], `CC(=O)Nc1ccc(S(=O)(=O)Nc2ccc(-c3ccccc3)n(CC(=O)NC(C(=O)C(F)(F)F)C(C)C)c2=O)cc1` (stereo unspecified) yielded an Inhibition of 95%.
The molecule `CC(C)C(NC(=O)Cn1c(-c2ccccc2)ccc(NS(=O)(=O)c2ccc(C(=O)NS(=O)(=O)c3ccc(Cl)cc3)cc2)c1=O)C(=O)C(F)(F)F` (stereo unspecified) displayed a Ki on Neutrophil elastase of 9.4 nM. The inhibition entry in the assay on Cricetinae gen. sp. [1] was “inactive”. In the assay on Cricetinae gen. sp. [2], this molecule returned an Inhibition of 96%.
